# From ChEMBL document CHEMBL3259808, “Optimization of antitrypanosomatid agents: identification of nonmutagenic drug candidates with in vivo activity” (J Med Chem, 2014)
# pIC50: −log10 of the molar value.
# How the values were obtained:
# Trypanosoma cruzi [1] = test: Antitrypanosomal activity against Trypanosoma cruzi Tulahuen 2 epimastigotes assessed as growth inhibition after 5 days; format: functional, organism-based; conditions: Trypanosoma cruzi, Tulahuen 2, 120 h
# Procedure, shortened: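 Epimastigotes were grown axenically at 28 °C in BHI-tryptose with 5% FBS and seeded from a 5–7 day culture at 1 × 10⁶ cells/mL. Drug from a DMSO stock was added (final DMSO ≤0.4%; the control contained 0.4% DMSO). Duplicates were run. A600 was read at day 5, and % inhibition was calculated relative to day-0 and control readings. IC50 = concentration that halves the absorbance ratio.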
# Trypanosoma cruzi [2] = test: Antitrypanosomal activity against Trypanosoma cruzi Sylvio X-10 amastigotes infected in African green monkey Vero cells assessed as eradication of amastigotes after 5 days by Giemsa staining-based assay; format: functional, organism-based; conditions: Sylvio X-10, Vero, 120 h
# Procedure, shortened: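 VERO cells in RPMI 1640 with 10% hiFCS were allowed to adhere for 24 h at 37 °C in 5% CO₂, then infected with tissue-derived trypomastigotes at 10:1. Free parasites were washed off after 24 h, and cultures were treated at five compound doses (text gives 72 h / 5 days). Cultures were methanol-fixed and Giemsa-stained, and infected cells were counted among 300. Quadruplicates were run in three independent experiments. IC50/IC90 were obtained by sigmoidal regression.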
# Salmonella typhimurium [3] = test: Mutagenic activity in Salmonella typhimurium TA98 at 0.005 to 0.4 ug/plate by Ames test; format: toxicity, organism-based; conditions: salmonella enterica subsp. enterica serovar typhimurium
# Procedure, shortened: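 Direct plate incubation on minimal glucose agar (Vogel-Bonner E). Compound toxicity to the bacteria was checked first. DMSO solutions were tested at five consecutive 3-fold dilutions, starting from the highest non-toxic dose, in triplicate, without metabolic activation. DMSO served as negative control. Revertants were counted manually; mutagenic = revertants at least double the negative control at two or more consecutive doses.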
# Salmonella typhimurium [4] = test: Mutagenic activity in Salmonella typhimurium TA98 at 0.005 to 0.4 ug/plate by Ames test in presence of mouse liver S9 fraction; format: toxicity, organism-based; conditions: salmonella enterica subsp. enterica serovar typhimurium
# Procedure, shortened: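 Plate-incorporation Ames test on minimal glucose agar with 500 μL Aroclor-treated mouse liver S9 added. DMSO solutions were tested at five consecutive 3-fold dilutions from the highest non-toxic dose, in triplicate, with a DMSO negative control. Revertants were counted manually; a compound was scored mutagenic when revertants were at least twice the negative control for two or more consecutive doses.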
# Trypanosoma cruzi [5] = test: Antitrypanosomal activity against Trypanosoma cruzi Sylvio X-10 amastigotes infected in African green monkey Vero cells assessed as eradication of amastigotes after 72 hrs by Giemsa staining-based assay; conditions: Sylvio X-10, Vero
# Salmonella typhimurium [6] = test: Mutagenic activity in Salmonella typhimurium TA98 at 5 to 400 ug/plate by Ames test; format: toxicity, organism-based; conditions: salmonella enterica subsp. enterica serovar typhimurium
# Procedure, shortened: (§1)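 Ames plate-incorporation assay with S. typhimurium TA98 in Vogel-Bonner E minimal glucose agar. Toxicity toward the bacteria was checked first. DMSO solutions were run in triplicate at five consecutive third-dilutions, starting at the highest non-toxic dose. Positive controls were 4-nitro-o-phenylenediamine (20.0 μg/plate) and 2-aminofluorene (10.0 μg/plate); DMSO was the negative control. Revertants were counted manually. A compound was called mutagenic when revertants were at least twice the negative control at two or more consecutive doses.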
# Salmonella typhimurium [7] = test: Mutagenic activity in Salmonella typhimurium TA98 at 5 to 400 ug/plate by Ames test in presence of mouse liver S9 fraction; format: toxicity, organism-based; conditions: salmonella enterica subsp. enterica serovar typhimurium; procedure, shortened: as §1
# [8] = Stability of the compound in aqueous solution assessed as compound remaining at 1 mM at pH 6 after 1 hr by TLC analysis; format: physicochemical; conditions: aqueous solution, pH 6; read-out: Stability
# Procedure, shortened: (§2)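 DMSO stocks diluted to final 1 mM in KCl·HCl pH 1.0, citrate pH 6.0, Tris·HCl pH 7.4 or borax·HCl pH 9.0 buffer. Incubated 1 h at 37 °C, then ethyl acetate extracts checked by TLC for decomposition products.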
# [9] = Stability of the compound in aqueous solution assessed as compound remaining at 1 mM at pH 7.4 after 1 hr by TLC analysis; format: physicochemical; conditions: aqueous solution, pH 7.4; read-out: Stability; procedure, shortened: as §2
# [10] = Stability of the compound in aqueous solution assessed as compound remaining at 1 mM at pH 9 after 1 hr by TLC analysis; format: physicochemical; conditions: aqueous solution, pH 9; read-out: Stability; procedure, shortened: as §2
Compound,pIC50 (Trypanosoma cruzi [1]),other results
C=CCn1c(-c2ccc(OC)cc2)cs\c1=N/N=C/C=C/c1cccs1,< 4.60,
C=CCN(C(C)=O)C1=NNC(c2cccs2)S1 (centres undefined),< 4.60,
C=CCn1c(-c2ccc(Cl)cc2)cs/c1=N/N=C/c1ccc([N+](=O)[O-])s1,4.85,pIC50 (Trypanosoma cruzi [2]): < 4.60; IC90 (Trypanosoma cruzi [5]): > 25 µM
C=CCn1c(-c2ccc(Cl)cc2)cs\c1=N/N=C/C=C/c1cccs1,< 4.60,
C=CCn1c(-c2ccc(OC)cc2)cs/c1=N/N=C/c1ccc([N+](=O)[O-])s1,5.10,pIC50 (Trypanosoma cruzi [2]): < 4.60; IC90 (Trypanosoma cruzi [5]): > 25 µM
C=CCN(C(C)=O)C1=NNC(c2ccc([N+](=O)[O-])s2)S1 (centres undefined),< 4.60,
C=CCNC(=S)N/N=C/c1ccc2c(c1)OCO2,< 4.60,
C=CCN1C(=O)CS/C1=N\N=C\c1cccs1,< 4.60,
N/C(S)=N/N=C/c1ccc([N+](=O)[O-])s1,4.60,
C=CCNC(=S)N/N=C/c1ccnc2ccccc12,4.77,
C=CCN1C(=O)CS/C1=N/N=C\c1ccc(Cl)cc1,< 4.60,
Cc1cs/c(=N\N=C\c2cccs2)n1-c1ccccc1,< 4.60,
C=CCn1c(-c2ccc(Cl)cc2)cs/c1=N\N=C\c1ccc2c(c1)[n+]([O-])c(C)c(C)[n+]2[O-],4.82,
O=C1CS/C(=N\N=C\c2ccc([N+](=O)[O-])s2)N1,< 4.60,

# Continued, in another order:
pIC50 (Trypanosoma cruzi [1]),Compound,other results
5.00,C=CCn1c(C)cs/c1=N\N=C\c1ccc([N+](=O)[O-])s1,pIC50 (Trypanosoma cruzi [2]): 4.98; Activity (Salmonella typhimurium [3]): Non-toxic; Activity (Salmonella typhimurium [4]): Non-toxic
< 4.60,C=CCn1c(C)cs/c1=N\N=C\c1ccc(S(=O)(=O)O)o1,
5.27,C=CCNC(=S)N/N=C/c1ccc2ccccc2c1,
< 4.60,C=CCNC(=S)N/N=C/C=C/c1cccs1,Activity (Salmonella typhimurium [6]): Non-toxic; Activity (Salmonella typhimurium [7]): Non-toxic
5.30,C(=C\c1ccco1)/C=N/N=c1/scc(-c2ccccc2)n1-c1ccccc1,
< 4.60,C=CCNC(=S)N/N=C/c1ccc(O)cc1,
< 4.60,C=CCN(C(C)=O)C1=NN(C(C)=O)C(/C=C/c2ccco2)S1 (centres undefined),
5.77,S=C(N/N=C/C=C/C=C/c1cccs1)Nc1ccccc1,pIC50 (Trypanosoma cruzi [2]): < 4.60; IC90 (Trypanosoma cruzi [5]): > 25 µM
< 4.60,C(=N\N=c1/scc(-c2ccccc2)n1-c1ccccc1)/c1ccccc1,
5.31,C=CCn1c(-c2ccc(OC)cc2)cs\c1=N/N=C/C=C/c1ccco1,"Activity (Salmonella typhimurium [6]): Non-toxic; Activity (Salmonella typhimurium [7]): Non-toxic; remaining at 1 h, 1000 µM [8]: > 95%; remaining at 1 h, 1000 µM [9]: > 95%; remaining at 1 h, 1000 µM [10]: > 95%"
< 4.60,C=CCn1c(-c2ccc3ccccc3c2)cs\c1=N/N=C/C=C/c1cccs1,
4.89,O=C1CS/C(=N\N=C\c2ccc([N+](=O)[O-])s2)N1c1ccccc1 (stereo in doubt; 10),pIC50 (Trypanosoma cruzi [2]): < 4.60; IC90 (Trypanosoma cruzi [5]): > 25 µM
< 4.60,C=CCNC(=S)N/N=C/c1cncc(Br)c1,
< 4.60,C=CCn1c(-c2ccccc2)cs\c1=N/N=C/C=C/c1cccs1,
5.00,C=CCNC(=S)N/N=C/c1ccc(SC)cc1,
< 4.60,O=C1CS\C(=N/N=C\C=C\C=C\c2cccs2)N1c1ccccc1,
< 4.60,O=C1CS\C(=N/N=C/C=C/c2ccco2)N1c1ccccc1,
